Test system: healthy subjects
Assay: Multiple ascending dose
Format: in vivo, human
Details: for Abdominal distention, subjects (%) / Abdominal pain, subjects (%) / Acne, subjects (%) / Application site dermatitis, subjects (%) / Arthralgia, subjects (%) / Asthenia, subjects (%) / Back pain, subjects (%) / Chapped lips, subjects (%) / Chest pain, subjects (%) / Chromaturia, subjects (%) / Constipation, subjects (%) / Decreased appetite, subjects (%) / Dermatitis contact, subjects (%) / Diarrhea, subjects (%) / Dizziness, subjects (%) / Dry mouth, subjects (%) / Eructation, subjects (%) / Fatigue, subjects (%) / Feeling hot, subjects (%) / Flatulence, subjects (%) / Flushing, subjects (%) / Headache, subjects (%) / Hordeolum, subjects (%) / Muscle tightness, subjects (%) / Muscular weakness, subjects (%) / Myalgia, subjects (%) / Nausea, subjects (%) / Non-cardiac chest pain, subjects (%) / Number of AEs reported / Ocular hyperemia, subjects (%) / Oropharyngeal pain, subjects (%) / Pain in extremity, subjects (%) / Pain in jaw, subjects (%) / Palpitations, subjects (%) / Paraesthesia, subjects (%) / Pruritus, subjects (%) / Restless leg syndrome, subjects (%) / Somnolence, subjects (%) / Total (%) subjects with at least one AE / Total (%) subjects with at least one SAE / Tremor, subjects (%) / Vomiting, subjects (%): all dose levels, n = 20
Method in brief: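 Subjects on test compound or placebo were domiciled up to 31 days (QD Cohorts 1–2) or 34 days (BID Cohort 3), with a 48-h drug-free follow-up. Monitoring at multiple time points covered adverse events, vital signs, 12-lead ECG with intensive ECG monitoring in all cohorts, and safety labs (serum chemistry, hematology, urinalysis). Data were summarized descriptively by treatment group.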

O=C(O)COC[C@H]1CC[C@H](COC(=O)N(c2ccccc2)c2ccc(Cl)cc2)CC1 [ralinepag]
Abdominal distention, subjects (%) (Cohort 3, BID): 0 | Abdominal pain, subjects (%) (Cohort 3, BID): 4 (20%) | Acne, subjects (%) (Cohort 3, BID): 2 (10%) | Application site dermatitis, subjects (%) (Cohort 3, BID): 0 | Arthralgia, subjects (%) (Cohort 3, BID): 9 (45%) | Asthenia, subjects (%) (Cohort 3, BID): 0 | Back pain, subjects (%) (Cohort 3, BID): 2 (10%) | Chapped lips, subjects (%) (Cohort 3, BID): 2 (10%) | Chest pain, subjects (%) (Cohort 3, BID): 1 (5%) | Chromaturia, subjects (%) (Cohort 3, BID): 2 (10%) | Constipation, subjects (%) (Cohort 3, BID): 1 (5%) | Decreased appetite, subjects (%) (Cohort 3, BID): 1 (5.0%) | Dermatitis contact, subjects (%) (Cohort 3, BID): 2 (10%) | Diarrhea, subjects (%) (Cohort 3, BID): 7 (35%) | Dizziness, subjects (%) (Cohort 3, BID): 9 (45%) | Dry mouth, subjects (%) (Cohort 3, BID): 2 (10%) | Eructation, subjects (%) (Cohort 3, BID): 0 | Fatigue, subjects (%) (Cohort 3, BID): 3 (15%) | Feeling hot, subjects (%) (Cohort 3, BID): 2 (10%) | Flatulence, subjects (%) (Cohort 3, BID): 0 | Flushing, subjects (%) (Cohort 3, BID): 3 (15%) | Headache, subjects (%) (Cohort 3, BID): 17 (85%) | Hordeolum, subjects (%) (Cohort 3, BID): 0 | Muscle tightness, subjects (%) (Cohort 3, BID): 2 (10%) | Muscular weakness, subjects (%) (Cohort 3, BID): 2 (10%) | Myalgia, subjects (%) (Cohort 3, BID): 9 (45%) | Nausea, subjects (%) (Cohort 3, BID): 9 (45%) | Non-cardiac chest pain, subjects (%) (Cohort 3, BID): 0 | Number of AEs reported (Cohort 3, BID): 196 | Ocular hyperemia, subjects (%) (Cohort 3, BID): 3 (15%) | Oropharyngeal pain, subjects (%) (Cohort 3, BID): 1 (5%) | Pain in extremity, subjects (%) (Cohort 3, BID): 0 | Pain in jaw, subjects (%) (Cohort 3, BID): 13 (65%) | Palpitations, subjects (%) (Cohort 3, BID): 5 (25%) | Paraesthesia, subjects (%) (Cohort 3, BID): 4 (20%) | Pruritus, subjects (%) (Cohort 3, BID): 2 (10%) | Restless leg syndrome, subjects (%) (Cohort 3, BID): 2 (10%) | Somnolence, subjects (%) (Cohort 3, BID): 2 (10%) | Total (%) subjects with at least one AE (Cohort 3, BID): 19 (95.0%) | Total (%) subjects with at least one SAE (Cohort 3, BID): 0 (0%) | Tremor, subjects (%) (Cohort 3, BID): 1 (5.0%) | Vomiting, subjects (%) (Cohort 3, BID): 3 (15%) | Abdominal distention, subjects (%) (Cohorts 1 and 2, QD): 2 (10%) | Abdominal pain, subjects (%) (Cohorts 1 and 2, QD): 6 (30%) | Acne, subjects (%) (Cohorts 1 and 2, QD): 0 | Application site dermatitis, subjects (%) (Cohorts 1 and 2, QD): 6 (30%) | Arthralgia, subjects (%) (Cohorts 1 and 2, QD): 0 | Asthenia, subjects (%) (Cohorts 1 and 2, QD): 2 (10%) | Back pain, subjects (%) (Cohorts 1 and 2, QD): 1 (5%) | Chapped lips, subjects (%) (Cohorts 1 and 2, QD): 0 | Chest pain, subjects (%) (Cohorts 1 and 2, QD): 1 (5%) | Chromaturia, subjects (%) (Cohorts 1 and 2, QD): 0 | Constipation, subjects (%) (Cohorts 1 and 2, QD): 6 (30%) | Decreased appetite, subjects (%) (Cohorts 1 and 2, QD): 4 (20%) | Dermatitis contact, subjects (%) (Cohorts 1 and 2, QD): 0 | Diarrhea, subjects (%) (Cohorts 1 and 2, QD): 5 (25%) | Dizziness, subjects (%) (Cohorts 1 and 2, QD): 5 (25%) | Dry mouth, subjects (%) (Cohorts 1 and 2, QD): 0 | Eructation, subjects (%) (Cohorts 1 and 2, QD): 3 (15%) | Fatigue, subjects (%) (Cohorts 1 and 2, QD): 2 (10%) | Feeling hot, subjects (%) (Cohorts 1 and 2, QD): 2 (10%) | Flatulence, subjects (%) (Cohorts 1 and 2, QD): 2 (10%) | Flushing, subjects (%) (Cohorts 1 and 2, QD): 7(35%) | Headache, subjects (%) (Cohorts 1 and 2, QD): 19 (95%) | Hordeolum, subjects (%) (Cohorts 1 and 2, QD): 3 (15%) | Muscle tightness, subjects (%) (Cohorts 1 and 2, QD): 0 | Muscular weakness, subjects (%) (Cohorts 1 and 2, QD): 1 (5%) | Myalgia, subjects (%) (Cohorts 1 and 2, QD): 6 (30%) | Nausea, subjects (%) (Cohorts 1 and 2, QD): 17 (85%) | Non-cardiac chest pain, subjects (%) (Cohorts 1 and 2, QD): 2 (10%) | Number of AEs reported (Cohorts 1 and 2, QD): 230 | Ocular hyperemia, subjects (%) (Cohorts 1 and 2, QD): 0 | Oropharyngeal pain, subjects (%) (Cohorts 1 and 2, QD): 2(10%) | Pain in extremity, subjects (%) (Cohorts 1 and 2, QD): 3 (15%) | Pain in jaw, subjects (%) (Cohorts 1 and 2, QD): 13 (65%) | Palpitations, subjects (%) (Cohorts 1 and 2, QD): 4 (20%) | Paraesthesia, subjects (%) (Cohorts 1 and 2, QD): 1 (5%) | Pruritus, subjects (%) (Cohorts 1 and 2, QD): 1 (5.0%) | Restless leg syndrome, subjects (%) (Cohorts 1 and 2, QD): 1 (5%) | Somnolence, subjects (%) (Cohorts 1 and 2, QD): 3 (15%) | Total (%) subjects with at least one AE (Cohorts 1 and 2, QD): 20 (100%) | Total (%) subjects with at least one SAE (Cohorts 1 and 2, QD): 1 (5.0%) | Tremor, subjects (%) (Cohorts 1 and 2, QD): 2 (10%) | Vomiting, subjects (%) (Cohorts 1 and 2, QD): 12 (60%) | Subjects withdrawn from the study due to AEs (Cohorts 1 and 2, receiving ralinepag): three | Tolerability versus dose (QD (up to 400 µg) or BID (up to 70 µg) dosing): tolerability decreasing with increasing dose | QT prolongation (12-lead Holter ECG, high-precision QT analysis) (QD and BID dose ranges evaluated): not likely to be associated with QT prolongation | Serious adverse event (one subject, 50 µg QD, Cohort 2, possibly related to study medication): SAE of atrial fibrillation considered moderate in intensity

From paper PMC7238799 (Pulmonary Circulation, 2020)
